# Reference: ChEMBL document CHEMBL1129543, “Synthesis and evaluation of N-(phenylacetyl)trifluoromethanesulfonamides as anticonvulsant agents” (J Med Chem, 1996)
# Legend:
# Rattus norvegicus [1] = organism: Rattus norvegicus; experiment: Protective index (TD50/ED50) was determined against scMet induced seizure in rat.; assay type: functional
# How it was run: (§1)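 Oral dosing in 30% PEG 400: phase IV in mice (0.01 mL/g), phase VI in Sprague-Dawley rats (0.004 mL/g). ED50/TD50 found as in phase II, at the stated time of peak effect. MES current 50 mA in mice, 150 mA in rats. Toxicity by rotorod in mice; positional sense, gait and stance in rats. PI = TD50/ED50.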
# Rattus norvegicus [2] = organism: Rattus norvegicus; experiment: Total body weight up to 7th day was evaluated in grams of chronic treated rats; assay type: functional
# How it was run: (§2)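 Rats (eight per group) given 6 mg/kg po daily, then kept on the same regimen 2 more days. Weights taken on day 7. On day 8 rats decapitated; livers perfused with 0.9% NaCl, weighed and homogenized in 0.25 M sucrose. Microsomal assays per Franklin and Estabrook. Values given as average and deviation.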
# Rattus norvegicus [3] = organism: Rattus norvegicus; experiment: Total liver Protein up to 7th day was evaluated in mg/liver of chronic treated rats; assay type: functional; how it was run: as §2
# Mus musculus [4] = experiment: Inhibition of seizures induced in mice by a convulsant dose of up to 300 mg/kg; d= No protection; assay type: functional, organism-based; design: dose 300 mg/kg
# How it was run: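 Convulsant (bicuculline, picrotoxin, strychnine or PTZ) given at CD97 as a 0.5% solution. Observed 30 min (45 min for picrotoxin). PI uses ip mouse TD50.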
# Mus musculus [5] = experiment: Median toxic dose was evaluated by […] through intraperitoneal administration; assay type: functional
# Mus musculus [6] = organism: Mus musculus; experiment: Median hypnotic dose was evaluated by loss of righting reflex; assay type: functional
# Rattus norvegicus [7] = experiment: Time to peak effect in Rats was evaluated by Maximal electroshock seizure (MES) test in hours by oral administration; assay type: functional
# How it was run: as §1, with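 “in rats. PTZ sc 85 mg/kg in mice, 70 mg/kg in rats. Toxicity by” for “in rats. Toxicity by”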
# Rattus norvegicus [8] = experiment: Time to peak effect in Rats was evaluated by Neurologic toxicity (rotarod test) in hours by oral administration; assay type: functional
# Mus musculus [9] = organism: Mus musculus; experiment: Time to peak toxicity was evaluated by Maximal electroshock seizure test in hours; assay type: functional
# Mus musculus [10] = organism: Mus musculus; experiment: Anti-seizure activity was evaluated by Neurologic toxicity (rotarod test) after 4.0 hours; - denotes no antiseizure activity; assay type: functional, organism-based
# How it was run: (§3)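 Phase I neurotoxicity in mice by rotorod ataxia test. Compound given ip at 30, 100, 300 or 600 mg/kg in 30% PEG 400, read 0.5 h and 4 h after. Scored ++++ to + for toxicity at 30 to 600 mg/kg; - means no toxicity.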
# Mus musculus [11] = experiment: […] was evaluated by Neurologic toxicity (rotarod test) in mice by oral administration; assay type: functional
# How it was run: as §1, with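 “in rats. PTZ sc 85 mg/kg in mice, 70 mg/kg in rats. Toxicity by” for “in rats. Toxicity by”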
# Rattus norvegicus [12] = experiment: Median Effective dose was evaluated by Maximal electroshock seizure (MES) test in Rats by oral administration; assay type: functional
# Rattus norvegicus [13] = experiment: […] was evaluated by Neurologic toxicity (rotarod test) in Rats by oral administration; assay type: functional
# Rattus norvegicus [14] = experiment: Median Effective dose was evaluated by Subcutaneous pentylenetetrazole seizure test in Rats by oral administration up to 40 mg/kg; b=no protection; assay type: functional, organism-based; design: dose 40 mg/kg
# How it was run: as §1, with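 “in rats. PTZ sc 85 mg/kg in mice, 70 mg/kg in rats. Toxicity by” for “in rats. Toxicity by”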
# Rattus norvegicus [15] = organism: Rattus norvegicus; experiment: Induction of cytochrome P-450 enzyme was evaluated in units of nmol of enzyme/mg liver of chronic treated rats
# Mus musculus [16] = experiment: Inhibition of seizures induced in mice by a convulsant dose of strychnine through ip administration; assay type: functional
# How it was run: (§4)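 Phase V differentiation in mice: test drug given ip at time of peak therapeutic effect, then the CD₉₇ of each convulsant (picrotoxin, bicuculline, strychnine) given ip as a 0.5% solution; observation 30 min for bicuculline and strychnine, 45 min for picrotoxin. Drug in 30% PEG 400, 0.01 mL/g. ED₅₀ with 95% confidence intervals from ≥3 points in the 10-90% protection range, groups of 6-12 mice.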
# Rattus norvegicus [17] = organism: Rattus norvegicus; experiment: zInduction of NADPH cytochrome C reductase enzyme was evaluated in units of nmol/min per mg liver of chronic treated rats; assay type: functional; how it was run: as §2
# Mus musculus [18] = experiment: Median Effective dose was evaluated by Maximal electroshock seizure (MES) test in mice by oral administration; assay type: functional
# Mus musculus [19] = experiment: Time to peak effect in mice was evaluated by Neurologic toxicity (rotarod test) in hours by oral administration; assay type: functional
# How it was run: as §1, with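 “in rats. PTZ sc 85 mg/kg in mice, 70 mg/kg in rats. Toxicity by” for “in rats. Toxicity by”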
# Rattus norvegicus [20] = organism: Rattus norvegicus; experiment: Protective index (TD50/ED50) was determined against MES induced seizure in rat.; assay type: functional; how it was run: as §1
# Rattus norvegicus [21] = experiment: The loss of righting reflex time was evaluated in chronic treated rats by hexobarbital injection at a hypnotic dose 100 mg/kg; assay type: functional
# How it was run: (§5)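 Rats, eight per group, dosed po daily: vehicle for 4 days then 6 mg/kg on day 5 (acute), or 6 mg/kg daily for 5 days (chronic). Hexobarbital 100 mg/kg ip on day 6. Loss-of-righting-reflex time recorded to the nearest minute; group mean taken.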
# Rattus norvegicus [22] = organism: Rattus norvegicus; experiment: Induction of p-nitroanisole-O-dimethylase enzyme was evaluated in units of nmol/min per mg liver of chronic treated rats; assay type: functional; how it was run: as §2
# Mus musculus [23] = experiment: Median effective dose was evaluated by subcutaneous pentylenetetrazole seizure test through intraperitoneal administration; assay type: functional
# How it was run: (§6)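 Phase II in mice, ip dosing in 30% PEG 400. Groups of 6-12 mice per dose until at least three points fall in 10-90% protection. […] MES: 50 mA, 0.2 s corneal. scMet: pentylenetetrazol 85 mg/kg sc.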
# Mus musculus [24] = experiment: Anti-seizure activity was evaluated by Neurologic toxicity (rotarod test) at dose 600 mg/kg after 0.5 hours; + denotes neurotoxicity; assay type: functional, organism-based; design: dose 600 mg/kg; how it was run: as §3
# Mus musculus [25] = experiment: Time to peak effect in mice was evaluated by Maximal electroshock seizure (MES) test in hours by oral administration; assay type: functional
# How it was run: as §1, with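 “in rats. PTZ sc 85 mg/kg in mice, 70 mg/kg in rats. Toxicity by” for “in rats. Toxicity by”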
# Rattus norvegicus [26] = experiment: The loss of righting reflex time was evaluated in acute control rats by hexobarbital injection at a hypnotic dose 100 mg/kg; assay type: functional; how it was run: as §5
# Mus musculus [27] = experiment: Time to peak effect in mice was evaluated by Subcutaneous pentylenetetrazole seizure test in hours by oral administration; assay type: functional
# How it was run: as §1, with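 “in rats. PTZ sc 85 mg/kg in mice, 70 mg/kg in rats. Toxicity by” for “in rats. Toxicity by”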
# Mus musculus [28] = experiment: Median Effective dose was evaluated by Subcutaneous pentylenetetrazole seizure test in mice by oral administration; assay type: functional
# Mus musculus [29] = organism: Mus musculus; experiment: Time to peak activity was evaluated by Maximal electroshock seizure test in hours; assay type: functional
# Mus musculus [30] = experiment: Inhibition of picrotoxin-induced seizures in mice by ip administration up to 300 mg/kg (d=No protection); assay type: functional, organism-based; design: dose 300 mg/kg; how it was run: as §4
# Rattus norvegicus [31] = experiment: Time to peak effect in Rats was evaluated by Subcutaneous pentylenetetrazole seizure test in hours by oral administration; assay type: functional
# How it was run: as §1, with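 “in rats. PTZ sc 85 mg/kg in mice, 70 mg/kg in rats. Toxicity by” for “in rats. Toxicity by”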
# Mus musculus [32] = experiment: (§7) Median effective dose was evaluated by Maximal electroshock seizure test through intraperitoneal administration; assay type: functional; details: ip; how it was run: as §6
# Mus musculus [33] = experiment: Median lethal dose was evaluated by mortality after 24 hr through ip injection administration; d= Hypnosis and death occurred; assay type: ADME, organism-based; details: in vivo
# How it was run: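 Mice were dosed ip in 30% PEG 400. Mortality was scored 24 h after injection in groups of eight. The 24-h LD₅₀ was derived as for the ED₅₀/TD₅₀, with 95% confidence intervals.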
# Mus musculus [34] = experiment: Anti-seizure activity was evaluated by Subcutaneous pentylenetetrazole seizure test at dose 600 mg/kg after 0.5 hours; + denotes neurotoxicity; assay type: functional, organism-based; design: dose 600 mg/kg
# How it was run: (§8)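 Phase I screen in mice: ip dosing at 30, 100, 300 and 600 mg/kg in 30% PEG 400, read 0.5 h and 4 h after. Pentylenetetrazol given sc at CD97 (85 mg/kg). Protection means no clonic spasm of at least 5 s over 30 min. Scored ++++ to + for 30 to 600 mg/kg.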
# Mus musculus [35] = experiment: Anti-seizure activity was evaluated by Neurologic toxicity (rotarod test) at dose 600 mg/kg after 4.0 hours; + denotes neurotoxicity; assay type: functional, organism-based; design: dose 600 mg/kg; how it was run: as §3
# Mus musculus [36] = experiment: Anti-seizure activity was evaluated by Maximal electroshock seizure (MES) test at dose 300 mg/kg after 0.5 hours; ++ denotes antiseizure activity; assay type: functional, organism-based; design: dose 300 mg/kg
# How it was run: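 Phase I screen in mice: ip injection at 30, 100, 300 and 600 mg/kg in 30% PEG 400 (0.01 mL/g). Test run 0.5 h and 4 h after dosing. 60-Hz AC, 50 mA, via corneal electrodes for 0.2 s. Protection means abolition of hind-leg tonic extension. Scored ++++ to + for activity at 30 to 600 mg/kg.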
# Mus musculus [37] = experiment: Anti-seizure activity was evaluated by Subcutaneous pentylenetetrazole seizure test at dose 300 mg/kg after 4.0 hours; ++ denotes antiseizure activity; assay type: functional, organism-based; design: dose 300 mg/kg; how it was run: as §8
# Mus musculus [38] = experiment: as §7; assay type: functional; details: ip; remark: listed apart in the source
# How it was run: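 Phase II in mice, ip dosing in 30% PEG 400. Groups of 6-12 mice per dose until at least three points fall in 10-90% protection.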
# Mus musculus [39] = experiment: Anti-seizure activity was evaluated by Neurologic toxicity (rotarod test) at dose 300 mg/kg after 0.5 hours; ++ denotes antiseizure activity; assay type: functional, organism-based; design: dose 300 mg/kg; how it was run: as §3
smiles,measurement,setting,value
O=C(Cc1ccccc1)NS(=O)(=O)C(F)(F)F,PI,Rattus norvegicus [1],34
same,Weight,Rattus norvegicus [2],128.8
same,Protein,Rattus norvegicus [3],40.4
same,ED50,Mus musculus [4],No protection
same,TD50,Mus musculus [5],329 mg/kg
same,HD50,Mus musculus [6],522 mg/kg
same,TPE,Rattus norvegicus [7],8 h
same,TPE,Rattus norvegicus [8],24 h
same,TPE,Mus musculus [9],24
same,Activity,Mus musculus [10],No activity
same,TD50,Mus musculus [11],> 1000 mg/kg
same,ED50,Rattus norvegicus [12],6.1 mg/kg
same,TD50,Rattus norvegicus [13],40 mg/kg
same,ED50,Rattus norvegicus [14],No protection
same,Induction,Rattus norvegicus [15],0.41
same,ED50,Mus musculus [16],56 mg/kg
same,Induction,Rattus norvegicus [17],109.9
same,ED50,Mus musculus [18],8.4 mg/kg
same,TPE,Mus musculus [19],24 h
same,PI,Rattus norvegicus [20],53
same,Sleep time,Rattus norvegicus [21],51
same,Induction,Rattus norvegicus [22],0.36
same,ED50,Mus musculus [23],10 mg/kg
same,Activity,Mus musculus [24],Antiseizure activity
same,TPE,Mus musculus [25],8 h
same,Sleep time,Rattus norvegicus [26],33
same,TPE,Mus musculus [27],8 h
same,ED50,Mus musculus [28],60 mg/kg
same,TPE,Mus musculus [29],6
same,ED50,Mus musculus [30],No protection
same,TPE,Rattus norvegicus [31],8 h
same,ED50,Mus musculus [32],6.2 mg/kg
same,LD50,Mus musculus [33],No protection
same,Activity,Mus musculus [34],Antiseizure activity
COc1ccc(CC(=O)NS(=O)(=O)C(F)(F)F)cc1,PI,Rattus norvegicus [1],10
same,Activity,Mus musculus [35],Antiseizure activity
same,TD50,Mus musculus [5],557 mg/kg
same,TPE,Mus musculus [9],0.5
same,Activity,Mus musculus [36],Antiseizure activity
same,PI,Rattus norvegicus [20],17
same,ED50,Mus musculus [23],53 mg/kg
same,TPE,Mus musculus [29],2
same,Activity,Mus musculus [37],Antiseizure activity
same,ED50,Mus musculus [38],33 mg/kg
same,Activity,Mus musculus [39],Antiseizure activity
